In ChEMBL document CHEMBL1124558, “Differential effects of a series of hydroxamic acid derivatives on 5-lipoxygenase and cyclooxygenase from neutrophils and 12-lipoxygenase from platelets and their in vivo effects on inflammation and anaphylaxis” (J Med Chem, 1989):

What was measured:
[1] = target: T1, Polyunsaturated fatty acid 5-lipoxygenase (Homo sapiens, UniProt P09917); assay: In vitro inhibition of polymorphonuclear leukocyte derived human 5-lipoxygenase
T1 sequence (P09917 whole entry): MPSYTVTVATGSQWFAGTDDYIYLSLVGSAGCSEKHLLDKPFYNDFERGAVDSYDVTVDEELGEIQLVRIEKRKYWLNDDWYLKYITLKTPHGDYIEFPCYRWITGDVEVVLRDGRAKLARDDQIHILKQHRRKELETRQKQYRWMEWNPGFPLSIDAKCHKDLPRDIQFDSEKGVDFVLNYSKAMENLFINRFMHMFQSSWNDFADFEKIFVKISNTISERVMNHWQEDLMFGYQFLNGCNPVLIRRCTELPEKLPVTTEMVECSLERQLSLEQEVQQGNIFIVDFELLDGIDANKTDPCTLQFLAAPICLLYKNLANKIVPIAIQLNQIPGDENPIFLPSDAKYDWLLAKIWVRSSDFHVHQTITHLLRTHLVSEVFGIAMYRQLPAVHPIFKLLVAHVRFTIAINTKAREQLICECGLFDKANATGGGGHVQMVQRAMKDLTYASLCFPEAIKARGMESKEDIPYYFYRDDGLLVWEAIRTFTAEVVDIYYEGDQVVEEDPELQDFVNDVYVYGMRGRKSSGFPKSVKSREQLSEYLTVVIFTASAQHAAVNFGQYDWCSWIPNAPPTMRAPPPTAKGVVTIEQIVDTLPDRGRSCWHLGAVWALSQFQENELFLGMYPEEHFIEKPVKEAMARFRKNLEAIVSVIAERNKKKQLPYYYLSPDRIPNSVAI
In short: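 PMNs from venous blood of healthy volunteers, isolated by dextran sedimentation and Percoll gradient (>90% pure) and held in Ca/Mg PBS with 1 mg/mL glucose and 1 μM indomethacin. Challenged with calcium ionophore and [14C]arachidonic acid for 3 min. 5-HETE measured by TLC and scintillation counting; IC50 read graphically.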

[2] = target: T2, Polyunsaturated fatty acid 5-lipoxygenase (Rattus norvegicus, UniProt P12527); assay: In vitro inhibition of rat polymorphonuclear leukocyte 5-lipoxygenase
T2 sequence (P12527 whole entry): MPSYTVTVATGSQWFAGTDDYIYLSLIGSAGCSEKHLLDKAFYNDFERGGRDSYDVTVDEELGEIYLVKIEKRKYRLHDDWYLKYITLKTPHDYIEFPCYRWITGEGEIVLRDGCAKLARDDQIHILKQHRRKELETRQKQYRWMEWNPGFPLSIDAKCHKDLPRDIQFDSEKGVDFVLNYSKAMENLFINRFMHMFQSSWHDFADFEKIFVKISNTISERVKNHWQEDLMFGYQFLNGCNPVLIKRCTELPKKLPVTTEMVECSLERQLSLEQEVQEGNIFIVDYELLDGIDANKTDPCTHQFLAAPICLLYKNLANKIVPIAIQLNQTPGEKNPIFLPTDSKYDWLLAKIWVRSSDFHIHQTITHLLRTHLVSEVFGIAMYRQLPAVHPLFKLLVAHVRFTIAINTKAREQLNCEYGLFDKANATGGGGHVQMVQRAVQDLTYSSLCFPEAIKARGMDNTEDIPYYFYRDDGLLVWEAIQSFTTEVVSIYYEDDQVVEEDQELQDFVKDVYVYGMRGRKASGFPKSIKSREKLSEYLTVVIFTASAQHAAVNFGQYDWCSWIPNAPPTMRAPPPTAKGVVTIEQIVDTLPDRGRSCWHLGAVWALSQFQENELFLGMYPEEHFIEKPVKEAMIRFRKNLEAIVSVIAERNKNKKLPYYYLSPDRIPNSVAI
In short: (§1)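 Intact glycogen-elicited peritoneal PMNs pooled from 4–5 Sprague-Dawley rats (250 g), preincubated 5 min at 30 °C with compound in DMSO (≤0.1% final) plus 1 μM indomethacin. Challenge with [14C]arachidonic acid (4 μM) and A23187 (0.8 μM) for 3 min. Extraction, TLC, 5-HETE by scintillation counting.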

Cavia porcellus [3] = assay: In vivo inhibitory activity against guinea pig systemic anaphylaxis when administered a compound dose (10 mg/kg) intravenously; assay type: functional; settings: iv
Cavia porcellus [4] = assay: In vivo inhibitory activity against guinea pig systemic anaphylaxis when administered a compound dose (50 mg/kg) perorally; assay type: functional; settings: po
In short: (§2)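 Male Hartley guinea pigs sensitised ip with ovalbumin (2.7 mg/kg) plus LPS adjuvant, then challenged 2 weeks later with 1% ovalbumin aerosol for 30 s. Pretreated with pyrilamine, indomethacin and propranolol 20 min before challenge. Compound given in PEG 400 1 h before challenge.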

Mus musculus = assay: In vivo inhibition of mouse ear inflammation; assay type: functional; design: concentration or dose not given beside the values
In short: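 Compound or ethanol vehicle applied topically to one ear of male DBA/2J mice 60 min before arachidonic acid (2 mg/ear). […] Groups of 5 mice.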

[5] = target: Cyclooxygenase (Rattus norvegicus) (UniProt P35355+Q63921); assay: Inhibition of Prostaglandin G/H synthase in rat polymorphonuclear leukocytes; assay type: cell-based; design: concentration or dose not given beside the values; settings: concentration not given here
In short: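 Homogenate of glycogen-elicited rat peritoneal PMNs in 0.1 M Tris-HCl pH 8.2 with 10 μM NDGA, preincubated 5 min at 37 °C with compound (≤0.1% DMSO). [14C]arachidonic acid (8 μM) added with 4 mM glutathione and epinephrine; 10 min reaction. TxB2 and PGF2α separated by TLC and counted.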

12-lipoxygenase = 12-lipoxygenase (Rattus norvegicus, UniProt F1LQ70); assay: In vitro inhibitory activity against rat platelet 12-lipoxygenase
Sequence of 12-lipoxygenase (F1LQ70 whole entry, looked up): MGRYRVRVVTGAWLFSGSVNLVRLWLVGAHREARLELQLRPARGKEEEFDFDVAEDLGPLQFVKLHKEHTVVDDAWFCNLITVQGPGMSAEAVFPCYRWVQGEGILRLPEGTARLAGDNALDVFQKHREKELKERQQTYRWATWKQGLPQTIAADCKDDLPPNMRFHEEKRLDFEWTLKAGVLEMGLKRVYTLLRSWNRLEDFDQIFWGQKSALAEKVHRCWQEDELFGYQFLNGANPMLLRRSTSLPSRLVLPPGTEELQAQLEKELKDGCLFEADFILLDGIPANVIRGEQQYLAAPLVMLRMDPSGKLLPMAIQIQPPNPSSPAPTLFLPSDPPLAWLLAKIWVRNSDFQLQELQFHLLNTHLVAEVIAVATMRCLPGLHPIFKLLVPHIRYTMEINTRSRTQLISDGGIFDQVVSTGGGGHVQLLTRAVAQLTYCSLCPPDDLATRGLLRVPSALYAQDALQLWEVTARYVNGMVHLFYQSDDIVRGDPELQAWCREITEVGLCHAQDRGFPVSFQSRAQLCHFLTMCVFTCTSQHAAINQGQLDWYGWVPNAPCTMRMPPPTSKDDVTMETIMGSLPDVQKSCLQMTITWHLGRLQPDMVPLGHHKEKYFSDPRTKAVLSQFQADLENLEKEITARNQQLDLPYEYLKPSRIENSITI

Cavia porcellus [6] = assay: In vivo inhibitory activity against guinea pig systemic anaphylaxis when administered a compound dose (200 mg/kg) perorally; assay type: functional; settings: po; in short: as §2
[7] = target: T3, Arachidonate 12-lipoxygenase (Rattus norvegicus) (UniProt Q02759); assay: In vitro inhibitory activity against rat platelet 12-lipoxygenase at 30 uM
T3 sequence (whole entry): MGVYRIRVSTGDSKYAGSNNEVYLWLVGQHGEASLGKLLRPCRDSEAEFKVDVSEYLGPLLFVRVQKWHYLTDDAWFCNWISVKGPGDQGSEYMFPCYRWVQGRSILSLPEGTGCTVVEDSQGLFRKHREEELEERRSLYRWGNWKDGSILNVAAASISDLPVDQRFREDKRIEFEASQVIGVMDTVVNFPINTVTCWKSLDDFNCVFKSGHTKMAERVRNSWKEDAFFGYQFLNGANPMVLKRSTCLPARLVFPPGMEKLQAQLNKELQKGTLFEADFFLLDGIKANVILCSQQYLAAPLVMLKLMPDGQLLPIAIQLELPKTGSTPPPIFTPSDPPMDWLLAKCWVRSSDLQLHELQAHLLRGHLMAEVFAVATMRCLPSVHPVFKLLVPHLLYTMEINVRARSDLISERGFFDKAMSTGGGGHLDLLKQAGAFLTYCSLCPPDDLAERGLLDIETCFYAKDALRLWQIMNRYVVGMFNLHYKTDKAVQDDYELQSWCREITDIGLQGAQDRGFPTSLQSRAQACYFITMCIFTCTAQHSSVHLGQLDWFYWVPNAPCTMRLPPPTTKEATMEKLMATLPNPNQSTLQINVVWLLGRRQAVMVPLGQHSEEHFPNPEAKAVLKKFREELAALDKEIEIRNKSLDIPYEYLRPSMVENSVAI
In short: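 Cell-free cytosolic 12-lipoxygenase from Sprague-Dawley rat platelets (0.4 mg/mL), preincubated 5 min at 30 °C with compound in DMSO (≤0.1% final), 25 mM Tris pH 7.4, 1 μM indomethacin, 100 μM glutathione; reaction started with 6 μM [14C]arachidonic acid and quenched with citric acid/NDGA after 3 min. 12-HETE isolated by TLC and counted by scintillation; % inhibition, duplicate.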

[8] = target: T1, Polyunsaturated fatty acid 5-lipoxygenase; assay: In vitro inhibitory activity against polymorphonuclear leukocyte 5-lipoxygenase in human cell at 10 uM
In short: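 Human PMNs from venous blood of a healthy volunteer (EDTA) were purified by dextran sedimentation, a Percoll gradient and NH4Cl red-cell lysis (>90% pure). They were held in Ca/Mg PBS with 1 mg/mL glucose and 1 μM indomethacin, then challenged with A23187 (0.8 μM) and [14C]arachidonic acid (4 μM) for 3 min. 5-HETE was measured by TLC and scintillation counting.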

[9] = target: T4, Polyunsaturated fatty acid 5-lipoxygenase (Rattus norvegicus) (UniProt P12527); assay: In vitro inhibitory activity against polymorphonuclear leukocyte 5-lipoxygenase in rat cell at 1 uM; in short: as §1
T4 sequence (whole entry): T2 sequence (P12527 whole entry)

IC50 [1] [nM] | IC50 [2] [nM] | inhibition [5] [%] | Ki (12-lipoxygenase) [nM] | inhibition [7] [%] | Inhibition [8] [%] | inhibition [9] [%] | Structure (SMILES) | inhibition in vivo at 10 mg/kg (Cavia porcellus [3]) [%] | inhibition in vivo at 50 mg/kg (Cavia porcellus [4]) [%] | Inhibition (Mus musculus) [%] | inhibition in vivo at 200 mg/kg (Cavia porcellus [6]) [%]
180 | 300 | 44 | – | – | – | – | O=C(CCCc1ccccc1)N(O)CCc1ccccc1 | 50 | 17 | 56 | –
– | – | < 10 | 1600 | – | – | – | O=C(Cc1ccc(OCc2ccccc2)cc1)N(O)CCc1ccccc1 | – | – | 39 | 17
– | – | < 10 | – | 3 | < 10 | 24 | O=C(/C=C/c1ccc(OCc2ccccc2)cc1)N(O)CCc1ccccc1 | – | – | – | –
